From ChEMBL document CHEMBL1123129, “Hypolipidemic activity of indan-1,3-dione derivatives in rodents” (J Med Chem, 1985)

How the values were obtained:
[1] = system: Rattus norvegicus; assay: Compound was evaluated for the hypolipidemic activity at 20 mg/kg per day orally for 14 days on phospholipids content in rat feces.; assay type: functional; settings: route oral
Procedure, shortened: (§1)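 Male Sprague–Dawley rats were dosed orally for 14 days. Liver, small intestine and a 24-h fecal collection were lipid-extracted. Extracts were assayed for cholesterol (modified Liebermann–Burchard), triglyceride (enzymatic kit), neutral lipids, phospholipids and protein. Values are % of 1% CMC vehicle control, mean ± SD, N = 6.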

[2] = system: Rattus norvegicus; assay: Compound was evaluated for the hypolipidemic activity at 20 mg/kg per day orally for 14 days on neutral lipid content in rat liver; assay type: functional; settings: route oral; procedure, shortened: as §1
[3] = system: Rattus norvegicus; assay: Compound was evaluated for the hypolipidemic activity at 20 mg/kg per day orally for 14 days on triglycerides content in rat feces.; assay type: functional; settings: route oral; procedure, shortened: as §1
[4] = organism: Mus musculus; assay: In Vitro evaluation for the CF1 liver enzyme activity on Acetyl-CoA carboxylase at concentration 50 uM; assay type: functional
Procedure, shortened: (§2)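 Liver was taken from CF1 male mice and made into 10% homogenates, which were incubated with test compound at 50, 100 or 200 µM. Each enzyme was assayed by its literature method, and protein was measured by Lowry. N = 6. Activity is expressed as % of untreated control ± SD.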

[5] = biological target: Acetyl-CoA carboxylase 1 (Mus musculus) (UniProt Q5SWU9); assay: In Vitro evaluation for the CF1 liver enzyme activity on Acetyl-CoA carboxylase at concentration 100 uM; procedure, shortened: as §2
[6] = biological target: T1, ATP-citrate synthase (Mus musculus) (UniProt Q91V92); assay: In Vitro evaluation for the CF1 liver enzyme activity on ATP-Citrate Lyase exchange at concentration 200 uM; procedure, shortened: as §2
T1 sequence (whole entry): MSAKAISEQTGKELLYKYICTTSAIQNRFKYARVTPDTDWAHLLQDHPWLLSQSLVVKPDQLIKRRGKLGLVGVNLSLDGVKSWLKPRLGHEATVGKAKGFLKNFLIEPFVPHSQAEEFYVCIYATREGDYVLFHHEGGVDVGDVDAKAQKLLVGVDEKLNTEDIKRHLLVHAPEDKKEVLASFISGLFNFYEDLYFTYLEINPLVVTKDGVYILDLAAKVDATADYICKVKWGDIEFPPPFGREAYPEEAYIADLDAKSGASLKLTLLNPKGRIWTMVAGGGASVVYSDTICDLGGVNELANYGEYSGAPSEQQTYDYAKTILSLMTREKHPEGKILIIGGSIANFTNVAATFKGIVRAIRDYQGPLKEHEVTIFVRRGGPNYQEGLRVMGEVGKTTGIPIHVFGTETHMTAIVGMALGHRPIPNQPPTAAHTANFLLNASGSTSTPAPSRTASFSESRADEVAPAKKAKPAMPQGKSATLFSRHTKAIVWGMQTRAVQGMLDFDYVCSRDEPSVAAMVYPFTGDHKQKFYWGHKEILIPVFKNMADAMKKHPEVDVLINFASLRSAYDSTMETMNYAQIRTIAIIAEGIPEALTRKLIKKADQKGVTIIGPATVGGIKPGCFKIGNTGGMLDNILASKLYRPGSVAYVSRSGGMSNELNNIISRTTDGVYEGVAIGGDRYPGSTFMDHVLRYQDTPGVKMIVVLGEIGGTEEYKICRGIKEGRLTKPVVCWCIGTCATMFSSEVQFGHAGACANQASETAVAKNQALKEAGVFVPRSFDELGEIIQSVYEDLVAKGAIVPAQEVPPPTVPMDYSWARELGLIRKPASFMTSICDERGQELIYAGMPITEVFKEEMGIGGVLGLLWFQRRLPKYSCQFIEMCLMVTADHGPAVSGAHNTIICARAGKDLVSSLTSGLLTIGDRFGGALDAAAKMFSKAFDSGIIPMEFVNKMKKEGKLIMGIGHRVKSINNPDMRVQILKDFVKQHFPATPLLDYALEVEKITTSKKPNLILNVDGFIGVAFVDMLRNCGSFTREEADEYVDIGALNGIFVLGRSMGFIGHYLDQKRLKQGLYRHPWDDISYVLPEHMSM

[7] = biological target: T1, ATP-citrate synthase (Mus musculus); assay: In Vitro evaluation for the CF1 liver enzyme activity on ATP-dependent citrate exchange at concentration 50 uM; procedure, shortened: as §2
[8] = organism: Mus musculus; assay: In Vitro evaluation for the CF1 liver enzyme activity on Mitochondrial citrate exchange at concentration 50 uM; assay type: functional
Procedure, shortened: (§3)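 Mouse liver enzymes assayed in vitro on 10% homogenates of CF1 male mouse liver, with test drug added at 50–200 μM. Each enzyme follows a published procedure. Protein is measured by Lowry. Activity is given as % of untreated control (X ± SD, N = 6).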

[9] = organism: Mus musculus; assay: In Vitro evaluation for the CF1 liver enzyme activity on Mitochondrial citrate exchange at concentration 100 uM; assay type: functional; procedure, shortened: as §3
[10] = organism: Mus musculus; assay: In Vitro evaluation for the CF1 liver enzyme activity on phosphatidate phosphohydrolase at concentration 50 uM; procedure, shortened: as §3
[11] = biological target: T2, 3-hydroxy-3-methylglutaryl-coenzyme A reductase (Mus musculus) (UniProt Q01237); assay: In Vitro evaluation for the CF1 liver enzyme activity on HMG CoA reductase at concentration 200 uM; procedure, shortened: as §2
T2 sequence (whole entry): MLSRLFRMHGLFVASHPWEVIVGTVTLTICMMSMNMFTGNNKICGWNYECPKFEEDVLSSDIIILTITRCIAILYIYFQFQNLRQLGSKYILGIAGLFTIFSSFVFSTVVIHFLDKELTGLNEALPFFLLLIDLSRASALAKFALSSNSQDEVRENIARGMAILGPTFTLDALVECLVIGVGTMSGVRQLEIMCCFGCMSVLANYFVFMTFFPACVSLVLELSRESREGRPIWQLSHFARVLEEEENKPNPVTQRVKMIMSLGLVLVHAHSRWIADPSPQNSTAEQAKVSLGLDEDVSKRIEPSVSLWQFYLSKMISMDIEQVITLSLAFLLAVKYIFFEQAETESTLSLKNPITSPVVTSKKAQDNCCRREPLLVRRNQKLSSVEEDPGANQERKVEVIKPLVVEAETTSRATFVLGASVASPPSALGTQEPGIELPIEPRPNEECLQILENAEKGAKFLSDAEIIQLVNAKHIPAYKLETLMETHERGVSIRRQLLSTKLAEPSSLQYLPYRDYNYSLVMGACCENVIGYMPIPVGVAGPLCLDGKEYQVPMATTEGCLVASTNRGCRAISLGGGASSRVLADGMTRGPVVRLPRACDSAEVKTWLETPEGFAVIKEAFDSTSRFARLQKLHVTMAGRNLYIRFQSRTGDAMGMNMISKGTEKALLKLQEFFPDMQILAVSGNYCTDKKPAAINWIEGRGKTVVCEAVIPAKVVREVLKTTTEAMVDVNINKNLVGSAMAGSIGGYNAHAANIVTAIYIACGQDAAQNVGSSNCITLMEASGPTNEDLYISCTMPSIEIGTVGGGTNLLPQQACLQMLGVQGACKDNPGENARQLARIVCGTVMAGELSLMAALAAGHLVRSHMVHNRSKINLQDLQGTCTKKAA

Compound `COc1ccc(C2C(=O)c3ccccc3C2=O)cc1` [ANISINDIONE] has a Control [1] of 100%, a Control [2] of 84% and a Control [3] of 118%. For the same compound, the Control [4] was 118%, the Control [5] was 93% and the Control [6] was 52%. For the same compound, the Control [7] was 72%, the Control [8] was 36% and the Control [9] was 38%. The Control [10] was 36% and the Control [11] was 105%.
